{
  "source": "ChEMBL document CHEMBL3286381",
  "about": "(J Med Chem, 2014)",
  "key": {"[1]": {"target": "T1, Ectonucleoside triphosphate diphosphohydrolase 1 (Homo sapiens) (UniProt P49961)", "T1 sequence (whole entry)": "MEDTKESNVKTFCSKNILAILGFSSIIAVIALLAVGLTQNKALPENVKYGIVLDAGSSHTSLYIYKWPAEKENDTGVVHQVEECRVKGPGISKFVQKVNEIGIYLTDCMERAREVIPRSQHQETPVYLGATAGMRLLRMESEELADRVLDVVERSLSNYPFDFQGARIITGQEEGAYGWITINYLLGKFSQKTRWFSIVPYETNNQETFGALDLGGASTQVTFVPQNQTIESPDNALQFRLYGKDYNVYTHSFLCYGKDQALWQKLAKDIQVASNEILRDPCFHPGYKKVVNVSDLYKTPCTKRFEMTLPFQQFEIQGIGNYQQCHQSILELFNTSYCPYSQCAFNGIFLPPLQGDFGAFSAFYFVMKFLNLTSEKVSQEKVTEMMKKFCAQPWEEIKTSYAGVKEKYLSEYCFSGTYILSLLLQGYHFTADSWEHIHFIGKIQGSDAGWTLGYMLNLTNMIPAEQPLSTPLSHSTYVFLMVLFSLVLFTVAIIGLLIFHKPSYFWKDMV", "assay": "Inhibition of human NTPDase-1 using ATP as substrate assessed as inorganic phosphate release at 100 uM after 15 mins relative to control", "summary_of_the_method": "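Protein extracts are from COS-7 cells transiently transfected with human NTPDase1, 2, 3 or 8. Extract is preincubated for 3 min at 37 °C in Tris–Ringer buffer (pH 7.3). […] Three experiments in triplicate.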"}, "[2]": {"target": "P2Y purinoceptor 1 (Homo sapiens) (UniProt P47900)", "sequence (P47900 whole entry)": "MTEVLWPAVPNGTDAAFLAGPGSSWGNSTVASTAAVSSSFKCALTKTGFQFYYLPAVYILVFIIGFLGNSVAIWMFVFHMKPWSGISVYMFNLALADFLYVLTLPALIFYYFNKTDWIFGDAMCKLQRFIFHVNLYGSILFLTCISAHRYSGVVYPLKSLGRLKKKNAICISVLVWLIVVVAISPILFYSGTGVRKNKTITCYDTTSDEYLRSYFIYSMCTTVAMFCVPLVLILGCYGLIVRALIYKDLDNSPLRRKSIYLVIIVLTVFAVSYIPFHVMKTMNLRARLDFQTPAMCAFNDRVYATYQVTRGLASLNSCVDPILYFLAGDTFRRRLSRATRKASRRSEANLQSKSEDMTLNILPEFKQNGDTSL", "assay": "Agonist activity at human P2Y1 receptor expressed in human 1321N1 cells assessed as increase of intracellular calcium level up to 10 uM after 30 mins using fura-2 AM by fluorescence assay", "format": "functional, cell-based"}, "[3]": {"target": "T2, Ectonucleotide pyrophosphatase/phosphodiesterase family member 1 (Homo sapiens) (UniProt P22413)", "T2 sequence (whole entry)": "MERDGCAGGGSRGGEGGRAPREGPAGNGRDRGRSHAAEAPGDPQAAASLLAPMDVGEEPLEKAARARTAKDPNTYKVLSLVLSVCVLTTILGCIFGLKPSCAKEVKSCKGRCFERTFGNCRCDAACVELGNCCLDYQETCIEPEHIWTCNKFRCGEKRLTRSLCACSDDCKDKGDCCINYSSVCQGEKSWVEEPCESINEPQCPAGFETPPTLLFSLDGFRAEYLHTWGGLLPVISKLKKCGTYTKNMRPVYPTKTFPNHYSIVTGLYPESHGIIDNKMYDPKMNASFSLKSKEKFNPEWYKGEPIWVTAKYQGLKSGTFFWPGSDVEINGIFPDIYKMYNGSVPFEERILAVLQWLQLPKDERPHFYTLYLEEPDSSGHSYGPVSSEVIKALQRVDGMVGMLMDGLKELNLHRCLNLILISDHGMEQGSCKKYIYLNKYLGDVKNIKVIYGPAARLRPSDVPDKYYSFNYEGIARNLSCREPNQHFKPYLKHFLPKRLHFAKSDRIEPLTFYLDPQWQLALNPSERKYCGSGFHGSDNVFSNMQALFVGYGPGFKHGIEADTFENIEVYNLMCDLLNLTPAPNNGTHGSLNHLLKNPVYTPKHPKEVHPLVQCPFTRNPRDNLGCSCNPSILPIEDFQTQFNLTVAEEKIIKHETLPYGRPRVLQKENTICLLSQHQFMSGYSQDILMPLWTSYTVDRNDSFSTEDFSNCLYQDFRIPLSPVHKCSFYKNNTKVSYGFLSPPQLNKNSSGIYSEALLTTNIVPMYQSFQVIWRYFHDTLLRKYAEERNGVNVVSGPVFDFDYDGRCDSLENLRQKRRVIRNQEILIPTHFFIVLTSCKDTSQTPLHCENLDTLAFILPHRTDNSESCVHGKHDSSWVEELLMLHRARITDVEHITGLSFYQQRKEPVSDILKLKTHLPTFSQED", "assay": "Inhibition of human NPP1 using ATP as substrate at 100 uM after 20 mins by reversed-phase HPLC analysis"}, "[4]": {"target": "T3, Ectonucleotide pyrophosphatase/phosphodiesterase family member 3 (Homo sapiens) (UniProt O14638)", "T3 sequence (whole entry)": "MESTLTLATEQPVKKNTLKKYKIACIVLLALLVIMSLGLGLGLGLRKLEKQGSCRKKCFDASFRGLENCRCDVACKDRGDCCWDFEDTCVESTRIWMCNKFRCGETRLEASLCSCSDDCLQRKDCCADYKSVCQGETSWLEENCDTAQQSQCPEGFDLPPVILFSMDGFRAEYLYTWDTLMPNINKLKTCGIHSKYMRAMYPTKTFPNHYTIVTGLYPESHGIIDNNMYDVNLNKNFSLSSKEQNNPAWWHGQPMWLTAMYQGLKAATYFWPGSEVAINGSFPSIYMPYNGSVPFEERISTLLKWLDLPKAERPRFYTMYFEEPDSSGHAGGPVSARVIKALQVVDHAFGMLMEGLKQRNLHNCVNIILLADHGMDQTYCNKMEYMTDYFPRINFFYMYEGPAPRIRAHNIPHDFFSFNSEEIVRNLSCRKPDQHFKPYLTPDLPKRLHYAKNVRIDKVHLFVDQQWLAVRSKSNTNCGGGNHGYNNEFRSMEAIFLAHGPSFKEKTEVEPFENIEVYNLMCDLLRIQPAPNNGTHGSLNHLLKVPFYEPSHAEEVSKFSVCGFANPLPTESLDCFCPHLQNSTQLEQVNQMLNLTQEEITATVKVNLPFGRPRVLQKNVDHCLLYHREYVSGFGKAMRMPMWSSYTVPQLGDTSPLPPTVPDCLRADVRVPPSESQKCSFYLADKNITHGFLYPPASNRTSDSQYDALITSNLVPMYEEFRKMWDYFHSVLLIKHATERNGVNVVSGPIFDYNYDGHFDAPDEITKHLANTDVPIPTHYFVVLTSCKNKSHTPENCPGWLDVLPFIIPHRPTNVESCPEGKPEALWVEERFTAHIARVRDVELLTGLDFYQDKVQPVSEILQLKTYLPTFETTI", "assay": "Inhibition of human NPP3 using pNP-TMP as substrate at 100 uM after 20 mins by reversed-phase HPLC analysis"}, "[5]": {"target": "T4, Ectonucleotide pyrophosphatase/phosphodiesterase family member 1 (Homo sapiens, UniProt P22413)", "T4 sequence (P22413 whole entry)": "T2 sequence (whole entry)", "assay": "Mixed type inhibition of human NPP1 using pNP-TMP as substrate after 20 mins by Dixon and Cornish-Bowden method", "summary_of_the_method": "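Human NPP1 (COS-7 lysate) is tested with pNP-TMP hydrolysis at 37 °C in pH 8.5 Tris buffer, reading p-nitrophenol at […]. Substrate is 25, 50 and 100 μM, and inhibitor is 0, 25, 50 and 100 μM. Inhibition type, Ki and Ki′ (EIS complex dissociation constant) come from Dixon and Cornish–Bowden plots of three independent experiments.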"}},
  "note": "pIC50, pKi: −log10 of the molar value. The source made the active and inactive calls. The calls are words filed in the database; no cut-off is given here.",
  "data": [
    {"molecule": "Nc1ncnc2c1ncn2[C@@H]1O[C@H](CO[P@@](O)(=S)OP(=O)(O)CP(=O)(O)O)[C@@H](O)[C@H]1O", "values": [
      {"measurement": "inhibition", "setting": "[1]", "value": 21.6, "unit": "%"},
      {"measurement": "Activity", "setting": "[2]", "value": "inactive"},
      {"measurement": "inhibition", "setting": "[3]", "value": "Active"},
      {"measurement": "inhibition", "setting": "[4]", "value": 23, "unit": "%"},
      {"measurement": "pIC50", "setting": "[5]", "value": 4.73},
      {"measurement": "pKi", "setting": "[5]", "value": 5.89}
    ]},
    {"molecule": "Nc1ncnc2c1ncn2[C@@H]1O[C@H](COP(=O)(O)CP(=O)(O)OP(O)(O)=S)[C@@H](O)[C@H]1O", "values": [
      {"measurement": "inhibition", "setting": "[1]", "value": 58.4, "unit": "%"},
      {"measurement": "Activity", "setting": "[2]", "value": "inactive"},
      {"measurement": "inhibition", "setting": "[3]", "value": "Active"},
      {"measurement": "inhibition", "setting": "[4]", "value": 23, "unit": "%"}
    ]},
    {"molecule": "Nc1ncnc2c1ncn2[C@@H]1O[C@H](CO[P@](O)(=S)OP(=O)(O)CP(=O)(O)O)[C@@H](O)[C@H]1O", "values": [
      {"measurement": "inhibition", "setting": "[1]", "value": 18.7, "unit": "%"},
      {"measurement": "Activity", "setting": "[2]", "value": "inactive"},
      {"measurement": "inhibition", "setting": "[3]", "value": "Active"},
      {"measurement": "inhibition", "setting": "[4]", "value": 23, "unit": "%"},
      {"measurement": "pIC50", "setting": "[5]", "value": 4.79},
      {"measurement": "pKi", "setting": "[5]", "value": 5.35}
    ]},
    {"molecule": "Nc1ncnc2c1ncn2[C@@H]1O[C@H](CO[P@@](O)(=S)OP(=O)(O)C(Cl)(Cl)P(=O)(O)O)[C@@H](O)[C@H]1O", "values": [
      {"measurement": "inhibition", "setting": "[1]", "value": 0.5, "unit": "%"},
      {"measurement": "Activity", "setting": "[2]", "value": "inactive"},
      {"measurement": "inhibition", "setting": "[3]", "value": "Active"},
      {"measurement": "inhibition", "setting": "[4]", "value": 23, "unit": "%"},
      {"measurement": "pIC50", "setting": "[5]", "value": 4.51},
      {"measurement": "pKi", "setting": "[5]", "value": 4.82}
    ]},
    {"molecule": "Nc1ncnc2c1ncn2[C@@H]1O[C@H](CO[P@](O)(=S)OP(=O)(O)C(Cl)(Cl)P(=O)(O)O)[C@@H](O)[C@H]1O", "values": [
      {"measurement": "inhibition", "setting": "[1]", "value": 0.5, "unit": "%"},
      {"measurement": "Activity", "setting": "[2]", "value": "inactive"},
      {"measurement": "inhibition", "setting": "[3]", "value": "Active"},
      {"measurement": "inhibition", "setting": "[4]", "value": 23, "unit": "%"},
      {"measurement": "pIC50", "setting": "[5]", "value": 6.22},
      {"measurement": "pKi", "setting": "[5]", "value": 6.16}
    ]}
  ]
}
